TRPC4 agonist: activators of mouse TRPC4 channel, primary screen, Fluo4 calcium, HEK293 TRPC4beta/mu-opioid cells. AID 2237, 2010. B-score at 10 µM. Short transient receptor potential channel 4 (Mus musculus), Q9QUQ5. 310,000 compounds, 0.49% hits. Fluo4 calcium fluorescence; active compounds read high;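 active = B-score above 5 SD of library B-scores, and initial fluorescence ratio not above library mean plus 5 SD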;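 also: positive B-score marks a calcium rise read as TRPC4 activation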
Target sequence (Q9QUQ5 whole entry, looked up): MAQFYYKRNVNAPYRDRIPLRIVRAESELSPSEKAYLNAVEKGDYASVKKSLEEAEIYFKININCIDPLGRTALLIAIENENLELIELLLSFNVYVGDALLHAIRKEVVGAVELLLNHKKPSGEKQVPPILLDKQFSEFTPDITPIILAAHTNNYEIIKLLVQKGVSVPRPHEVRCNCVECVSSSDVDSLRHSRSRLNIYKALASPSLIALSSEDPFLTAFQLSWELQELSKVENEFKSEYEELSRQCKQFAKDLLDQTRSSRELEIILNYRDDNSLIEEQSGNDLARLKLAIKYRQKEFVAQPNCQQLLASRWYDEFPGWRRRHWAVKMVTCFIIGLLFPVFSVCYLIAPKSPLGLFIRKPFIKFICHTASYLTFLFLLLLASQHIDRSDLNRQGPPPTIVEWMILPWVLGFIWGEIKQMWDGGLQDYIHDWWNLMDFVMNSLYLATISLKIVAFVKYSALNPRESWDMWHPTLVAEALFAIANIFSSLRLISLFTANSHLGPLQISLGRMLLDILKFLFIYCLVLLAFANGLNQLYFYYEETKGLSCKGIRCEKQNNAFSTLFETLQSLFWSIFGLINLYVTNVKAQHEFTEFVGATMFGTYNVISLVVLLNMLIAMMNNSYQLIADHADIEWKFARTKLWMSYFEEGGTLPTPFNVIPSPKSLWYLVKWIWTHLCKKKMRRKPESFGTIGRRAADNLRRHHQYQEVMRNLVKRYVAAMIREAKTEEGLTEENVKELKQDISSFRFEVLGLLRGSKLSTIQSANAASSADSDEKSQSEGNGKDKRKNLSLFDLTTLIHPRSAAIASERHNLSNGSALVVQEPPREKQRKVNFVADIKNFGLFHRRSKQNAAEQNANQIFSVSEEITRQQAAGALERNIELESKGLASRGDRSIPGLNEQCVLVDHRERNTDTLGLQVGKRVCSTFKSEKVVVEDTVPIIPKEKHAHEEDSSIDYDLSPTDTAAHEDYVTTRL
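Assay system: HEK293 cells stably co-expressing mouse TRPC4beta and mu-opioid receptor / Timing: Fluo4 dye loading 45 min at room temperature, 110 s recording / Signal: Fluo4 calcium-sensitive dye fluorescence, kinetic, 1 Hz baseline / Read-out: integrated baseline-normalised fluorescence ratio, converted to per-well B score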
TRPC6 activator: mouse TRPC6 channel activators, primary screen, cell-based, HEK293, membrane potential dye; Short transient receptor potential channel 6 (Mus musculus), Q61143; 310,000 compounds, 0.13% hits; AID 2550, 2010; HEK293-TRPC6 membrane potential dye fluorescence; active compounds read high; B-score at 10 µM;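 active = B-score of the integrated fluorescence ratio above library mean plus 3 SD, and starting fluorescence ratio within library mean plus 5 SD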;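 also: higher score means more depolarization so channel activation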
TRPC4 inh: inhibitors of mouse TRPC4 channel, primary screen, Fluo4 calcium, HEK293 TRPC4beta/mu-opioid cells; Short transient receptor potential channel 4 (Mus musculus), Q9QUQ5; DAMGO-evoked Fluo4 calcium flux; active compounds read low; B-score at 10 µM; 300,000 compounds, 0.39% hits; AID 2247, 2010;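 active = B-score over 3 SD under the library average, no early fluorescence shift, positive overall ratio signal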
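Assay system – HEK293 line stably carrying TRPC4beta and mu-opioid receptor · Doses – single dose · Detection – Fluo4 calcium-dye fluorescence, kinetic read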
TRPC6 inh: mouse TRPC6 channel inhibitors, primary screen, cell-based, HEK293, membrane potential dye; Short transient receptor potential channel 6 (Mus musculus), Q61143; ACh-evoked depolarization; active compounds read low; B-score at 10 µM; 310,000 compounds, 1.1% hits; AID 2553, 2010;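 active = B-score under library mean minus 3 SD, initial fluorescence not abnormally high, positive integrated signal ratio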;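 also: B-score derived from integrated fluorescence ratio over the kinetic read; more negative B-score means stronger inhibition of depolarization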
TRPC4 PAM: positive allosteric modulators of TRPC4, primary screen, cell-based, mouse TRPC4beta, HEK293 mu-opioid, Fluo-4 calcium | Short transient receptor potential channel 4 (Mus musculus), Q9QUQ5 | DAMGO EC20, Fluo-4 Ca2+ flux; active compounds read high | B-score at 10 µM | 310,000 compounds, 0.42% hits;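 active = B-score of calcium response area above 5 SD of library B-scores, with initial fluorescence ratio within 5 SD of library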;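 also: B-score of integrated fluorescence ratio over time as area under calcium response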
HEK293 MPD ctr: parental HEK293 membrane potential modulation, confirmation, counter-screen for TRPC6 modulator project, cell-based. shares compounds with TRPC6 inh. membrane potential signal change, % at 10 µM. 2,400 compounds, 51% hits. AID 488924, 2010. membrane potential dye fluorescence;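 active = membrane potential signal moves up or down beyond 5 SD from buffer-only wells, on both duplicate plates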
HEK293 MPD ctr 2: second counter-screen for TRPC6 modulators: effect in parental HEK293 cells; shares compounds with TRPC6 inh; membrane potential dye fluorescence; after compound, maximal acetylcholine stimulation; inhibition, % at 10 µM; 2,400 compounds, 14% hits; AID 488926;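 active = membrane potential signal drops by more than 5 SD from the mean control signal, in both duplicate plates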;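 also: plate controls were acetylcholine ECmax control wells for no effect and buffer only wells for full effect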
TRPC4 ctr mod: TRPC4 modulation by TRPC6 hit compounds, confirmation, selectivity assay for TRPC6 modulator project, cell-based, HEK293 TRPC4/mu-opioid, membrane potential dye, mouse. shares compounds with TRPC6 inh. membrane potential fluorescence. percent change from control (negative = decrease, positive = increase), % at 10 µM. 2,400 compounds, 69% hits. AID 488927, 2010;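 active = membrane potential signal moved up or down beyond 5 SD of buffer control wells, in both duplicate plates, actives on both sides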;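 also: plate controls were assay buffer wells for no effect and DAMGO maximal-effect wells for full effect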
TRPC4/MOR inh 2: second check of whether TRPC6 modulators also affect mouse TRPC4; shares compounds with TRPC6 inh; HEK293 TRPC4/mu-opioid, membrane potential dye fluorescence; stimulated with maximal-effect DAMGO; inhibition, % at 10 µM; 2,400 compounds, 55% hits; AID 488928;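 active = drop in membrane potential signal beyond 5 SD of the control wells in both duplicate plates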;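 also: TRPC4 counter screen for TRPC6 hits run under conditions tuned for TRPC6 not TRPC4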
TRPC6 block conf: mouse TRPC6 channel inhibitors, confirmation, HEK293 cells, membrane potential dye, duplicate; inhibition, % at 10 µM; 3,300 compounds, 43% hits; ACh-evoked depolarization; shares compounds with TRPC6 inh;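 active = fluorescence ratio falls more than 5 SD below the full-stimulation control mean, in both duplicate runs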;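 also: integrated fluorescence ratio of peak minus minimum over baseline after agonist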
TRPC6 act conf: mouse TRPC6 channel activators, confirmation, HEK293 cells, membrane potential dye, duplicate | activation, % at 10 µM | 2,800 compounds, 11% hits | shares compounds with TRPC6 inh | HEK293-TRPC6 membrane potential dye fluorescence, FDSS | AID 488961, 2010;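 active = ratio signal rise beyond 5 SD above unstimulated control wells' mean, seen in both duplicate runs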;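 also: plate controls were buffer EC0 wells for no effect and acetylcholine ECmax response for full effect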
* hit, by the source's call; i = inactive. The list is not random: actives were taken first. Their share in the collection is about 2.3%.

SMILES	TRPC4 agonist	TRPC6 activator	TRPC4 inh	TRPC6 inh	TRPC4 PAM	others
CN(C)CC#CCC(O)(c1ccccc1)C1CCCC1 (stereo not given)	i	i	i	i	i
CCCCCSc1cc(OC)c(CCNC)cc1OC	i	i	i	-6.03*	i	HEK293 MPD ctr=i;HEK293 MPD ctr 2=i;TRPC4 ctr mod=12.5%*;TRPC4/MOR inh 2=28.5%*;TRPC6 block conf=i;TRPC6 act conf=i
Cc1c(N=Nc2c(O)[nH]c(=S)[nH]c2=O)c(=O)n(-c2ccccc2)n1C	i	i	i	i	i
COc1ccc(CN2CCCC(C(=O)c3sccc3C)C2)cc1O (stereo not given)	i	i	-7*	i	i
Cc1cccc(-n2c(/C=C/c3ccccn3)nc3ccccc3c2=O)c1	i	i	i	i	i
O=C(Cc1ccccc1)N1CCN(CCCc2ccccc2)CC1	i	i	i	i	i
O=c1c2ccccc2nc(-c2ccc(-c3ccccc3)cc2)n1-c1ccncc1	i	i	i	i	i
CCCCc1ccc2[nH]cc(CCN)c2c1	i	i	i	-5.19*	i	HEK293 MPD ctr=i;HEK293 MPD ctr 2=i;TRPC4 ctr mod=i;TRPC4/MOR inh 2=47.0%*;TRPC6 block conf=50.5%*;TRPC6 act conf=i
COc1cccc(O)c1CN1CCCC(C(=O)c2ccccc2SC)C1 (stereo not given)	i	i	i	-5.61*	i	HEK293 MPD ctr=192.5%*;HEK293 MPD ctr 2=i;TRPC4 ctr mod=26.0%*;TRPC4/MOR inh 2=54.5%*;TRPC6 block conf=i
c1ccc2c(c1)CSc1ccccc1C2C1=NCCN1 (stereo not given)	i	i	i	i	i
CN(C)CCn1cnc2ccccc21	i	i	i	i	15*
CCCCCCCSc1cc(OC)c(CCNC)cc1OC	i	i	i	-5.09*	i	HEK293 MPD ctr=i;HEK293 MPD ctr 2=i;TRPC4 ctr mod=i;TRPC4/MOR inh 2=49.5%*;TRPC6 block conf=43.0%*;TRPC6 act conf=i
N=c1c2c(n(Cc3ccc(Cl)cc3Cl)c3c1CCC3)CCCC2	i	i	i	-5.12*	i
COc1cc2c(cc1OC)-c1c3c(cc4c1[C@@H](C2)N(C)CC4)OCO3	i	i	i	-8.03*	i	HEK293 MPD ctr=-194.5%*;HEK293 MPD ctr 2=76.0%*;TRPC4 ctr mod=-35.0%*;TRPC4/MOR inh 2=52.5%*;TRPC6 block conf=56.0%*;TRPC6 act conf=i
CCOc1ccc(C(C)=O)cc1Cn1ccsc1=N	i	i	-5*	i	i
COc1ccc(CC2c3cc(OC)c(OC)cc3CCN2C)cc1O (stereo not given)	i	i	i	i	i
CN(C)CCc1nc2ccccc2c(=O)n1-c1ccccc1	i	i	i	i	i
C#CCN1CCN(c2cccc(C(F)(F)F)c2)CC1	i	i	i	i	i
Fc1ccccc1CN1CCN(c2ccc(Cl)cc2)CC1	i	i	i	i	i
Cc1nn(Cc2ccc(Cl)cc2Cl)c(Cl)c1C(=O)O	i	i	i	i	i
Brc1ccc2c(c1)C(OC1CN3CCC1CC3)c1ccccc1CS2 (stereo not given)	i	i	i	i	29*
CCCn1ncc(CN2CCCC(C(=O)c3cccc(OC)c3)C2)c1C (stereo not given)	i	i	i	-5.92*	i	HEK293 MPD ctr=124.5%*;HEK293 MPD ctr 2=i;TRPC4 ctr mod=28.5%*;TRPC4/MOR inh 2=i;TRPC6 block conf=50.0%*
C=CCn1c(O)c(N=Nc2c(C)n(C)n(-c3ccccc3)c2=O)c(=O)[nH]c1=S	45*	i	i	i	i
CSc1ncc(CN2CCCC(C(=O)c3ccccc3SC)C2)cn1 (stereo not given)	i	i	i	i	i
Clc1ccc(C[n+]2c(-c3ccccc3)cc(-c3ccccc3)cc2-c2ccccc2)cc1	i	i	i	-5.19*	i
COc1ccc2c(c1O)[C@]13CCN(C)[C@H](C2)[C@@H]1CCC(=O)C3	114*	i	i	i	i
Cc1cc(OC(C)C(=O)N[C@H](C(=O)O)c2ccccc2)c2c3c(c(=O)oc2c1)CCC3 (stereo not given in full)	i	i	i	i	i
COc1ccc(-n2c(CNCCc3ccc(C)cc3)nc3ccccc3c2=O)cc1	134*	i	i	i	i

High-throughput results (PubChem)
